Results taken from ChEMBL document CHEMBL4368925, “Design, synthesis, and screening of novel ursolic acid derivatives as potential anti-cancer agents that target the HIF-1α pathway” (Bioorg Med Chem Lett, 2019).
pIC50: −log10 of the molar value. Activity calls are given as the source filed them. The rule behind the calls is not given here.

Assays:
[1] = biological target: Hypoxia-inducible factor 1-alpha (Homo sapiens) (UniProt Q16665); test: Inhibition of HIF1alpha protein level in human HeLa cells after 12 hrs in hypoxic condition by Western blot analysis; type: cell-based
Hypoxia-inducible factor 1-alpha (Homo sapiens), sequence (Q16665 whole entry, looked up): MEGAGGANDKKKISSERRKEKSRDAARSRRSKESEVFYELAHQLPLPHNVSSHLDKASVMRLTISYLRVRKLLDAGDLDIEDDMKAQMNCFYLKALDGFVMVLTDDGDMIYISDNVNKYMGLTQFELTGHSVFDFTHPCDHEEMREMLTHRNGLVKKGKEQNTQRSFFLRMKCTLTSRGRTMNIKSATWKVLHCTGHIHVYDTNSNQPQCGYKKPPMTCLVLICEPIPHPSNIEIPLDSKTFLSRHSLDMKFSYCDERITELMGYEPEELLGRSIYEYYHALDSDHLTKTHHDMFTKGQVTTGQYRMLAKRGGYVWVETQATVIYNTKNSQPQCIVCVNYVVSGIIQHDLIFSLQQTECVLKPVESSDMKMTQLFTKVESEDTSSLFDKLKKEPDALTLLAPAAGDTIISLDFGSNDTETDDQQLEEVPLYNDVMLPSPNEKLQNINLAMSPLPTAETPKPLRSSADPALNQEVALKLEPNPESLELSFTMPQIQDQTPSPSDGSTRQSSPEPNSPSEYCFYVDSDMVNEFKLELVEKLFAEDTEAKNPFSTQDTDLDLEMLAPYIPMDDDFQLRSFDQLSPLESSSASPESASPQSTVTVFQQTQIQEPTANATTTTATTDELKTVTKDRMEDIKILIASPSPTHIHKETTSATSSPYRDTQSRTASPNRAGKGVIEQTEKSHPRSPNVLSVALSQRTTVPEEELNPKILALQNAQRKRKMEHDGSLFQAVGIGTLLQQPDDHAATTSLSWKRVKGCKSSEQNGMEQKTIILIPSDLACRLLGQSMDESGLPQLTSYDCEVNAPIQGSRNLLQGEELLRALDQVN
Outline: (§1)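 HCT116, A549, Hep3B and HeLa cells incubated 12 h under normoxia or hypoxia with or without indicated compound concentrations; nuclear extracts probed for HIF-1α by Western blot, blot reprobed for topoisomerase-I as loading control.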

[2] = biological target: Hypoxia-inducible factor 1-alpha (Homo sapiens) (UniProt Q16665); test: Inhibition of HIF1alpha protein level in human HCT116 cells after 12 hrs in hypoxic condition by Western blot analysis; type: cell-based; outline: as §1
[3] = biological target: Hypoxia-inducible factor 1-alpha (Homo sapiens) (UniProt Q16665); test: Inhibition of HIF1alpha protein level in human HeLa cells after 12 hrs in normoxic condition by Western blot analysis; type: cell-based; outline: as §1
[4] = biological target: Hypoxia-inducible factor 1-alpha (Homo sapiens) (UniProt Q16665); test: Inhibition of HIFalpha in human Hep3B cells assessed as downregulation of VEGF mRNA expression up to 10 uM after 12 hrs in hypoxic condition by RT-PCR analysis; type: cell-based
Outline: (§2)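 Hep3B cells held under normoxia or hypoxia for 12 h with or without indicated compound concentrations; RNA isolated, reverse-transcribed and analysed by RT-PCR for HIF-1α and VEGF, GAPDH as loading control; mean ± SD of three independent experiments.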

[5] = biological target: T1, 26S proteasome (Homo sapiens) (UniProt Q99460+P49721+P20618+P28074+P28062+P28065+P28072+O00487+P25786+P25787+P25788+P25789+P28066+P60900+O14818+Q8TAA3+P40306+A5LHX3+P49720+P28070+Q99436+Q16186+P35998+P62191+P43686+P62333+P17980+P62195+Q13200+O43242+O00232+O00231+Q15008+P51665+Q9UNM6+P55036+P48556+P60896); test: Inhibition of 26S proteosome in human Hep3B cells grown under in hypoxic condition for 4 hrs assessed as downregulation of HIF1alpha level at 10 uM added together with cycloheximide and measured after up 45 mins post dose by Western blot analysis; type: cell-based
Outline: (§3)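 Hep3B cells kept under normoxia or hypoxia for 4 h, then cycloheximide (10 μM) and compound (10 μM) added to the medium; HIF-1α level detected by Western blot at 0, 15, 30 or 45 min after cycloheximide.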

[6] = biological target: Hypoxia-inducible factor 1-alpha (Homo sapiens) (UniProt Q16665); test: Inhibition of HIF1alpha protein level in human Hep3B cells after 12 hrs in normoxic condition by Western blot analysis; type: cell-based; outline: as §1
[7] = biological target: Hypoxia-inducible factor 1-alpha (Homo sapiens) (UniProt Q16665); test: Inhibition of HIF1alpha in human Hep3B cells at 10 uM preincubated with 26S proteosome inhibitor MG132 followed by compound addition and measured after 12 hrs in hypoxic condition by Western blot analysis; type: cell-based
Outline: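 Proteasome inhibitor MG-132 (10 μM) added to Hep3B cells 30 min before compound (10 μM), then hypoxia for 12 h; nuclear HIF-1α detected by Western blot.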

HeLa = test: Effect on TOP1 protein level in human HeLa cells after 12 hrs in hypoxic condition by Western blot analysis; type: functional, cell-based; outline: as §1
Hep 3B2 [8] = test: Downregulation of HIF1alpha mRNA expression in human Hep3B cells up to 10 uM after 12 hrs in normoxic condition by RT-PCR analysis; type: functional, cell-based; outline: as §2
Hep 3B2 [9] = test: Downregulation of HIF1alpha mRNA expression in human Hep3B cells up to 10 uM after 12 hrs in hypoxic condition by RT-PCR analysis; type: functional, cell-based; outline: as §2
A549 = test: Effect on TOP1 protein level in human A549 cells after 12 hrs in hypoxic condition by Western blot analysis; type: functional, cell-based; outline: as §1
[10] = biological target: Hypoxia-inducible factor 1-alpha (Homo sapiens) (UniProt Q16665); test: Inhibition of HIF1alpha protein level in human A549 cells after 12 hrs in normoxic condition by Western blot analysis; type: cell-based; outline: as §1
[11] = biological target: Hypoxia-inducible factor 1-alpha (Homo sapiens) (UniProt Q16665); test: Inhibition of HIF1alpha protein level in human Hep3B cells at 10 uM after 12 hrs in hypoxic condition by DAPI-staining based confocal laser scanning microscopic analysis; type: cell-based
Outline: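 Hep3B cells given 10 μM compound for 12 h under hypoxia, fixed, stained with anti-HIF-1α (1:100) and Alexa Fluor 488 goat anti-mouse IgG, nuclei counterstained with DAPI; imaged by fluorescence microscopy with 40× objective.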

Hep 3B2 [12] = test: Effect on TOP1 protein level in human Hep3B cells after 12 hrs in hypoxic condition by Western blot analysis; type: functional, cell-based; outline: as §1
[13] = biological target: Hypoxia-inducible factor 1-alpha (Homo sapiens) (UniProt Q16665); test: Inhibition of HIF1alpha protein level in human A549 cells after 12 hrs in hypoxic condition by Western blot analysis; type: cell-based; outline: as §1
[14] = biological target: T1, 26S proteasome (Homo sapiens); test: Inhibition of 26S proteosome in human Hep3B cells grown under in normoxic condition for 4 hrs assessed as downregulation of HIF1alpha level at 10 uM added together with cycloheximide and measured after up 45 mins post dose by Western blot analysis; type: cell-based; outline: as §3
Hep 3B2 [15] = test: Anticlonogenic activity against human Hep3B cells after 10 days by crystal violet staining based assay; type: functional, cell-based
Outline: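 Hep3B cells exposed to compound at 0, 1, 3 and 10 μM for 12 h, then medium replaced with fresh medium and cells grown 10 d; colony formation imaged.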

Hep 3B2 [16] = test: Cytotoxicity against human Hep3B cells assessed as reduction in cell viability up to 30 uM after 24 hrs in normoxic condition by MTT assay; type: cell-based; conditions: hep 3b2, 24 h
Outline: (§4)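 Hep3B viability by MTT assay after 24 h compound treatment under normoxia; table values are means, n=3.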

HCT-116 = test: Effect on TOP1 protein level in human HCT116 cells after 12 hrs in hypoxic condition by Western blot analysis; type: functional, cell-based; outline: as §1
[17] = biological target: Hypoxia-inducible factor 1-alpha (Homo sapiens) (UniProt Q16665); test: Inhibition of HIF1alpha protein level in human Hep3B cells after 12 hrs in hypoxic condition by Western blot analysis; type: cell-based; outline: as §1
Hep 3B2 [18] = test: Antiproliferative activity against human Hep3B cells assessed as reduction in EdU incorporation at 10 uM after 12 hrs in hypoxic condition by DAPI staining based inverted fluorescence microscopic method; type: functional, cell-based
Outline: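 Hep3B cells incubated 12 h with or without compound at 10 μM; EdU-labelled replicating cells examined by fluorescence microscopy, DNA counterstained with DAPI; percentage of EdU-positive cells compared with vehicle-treated cells.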

[19] = biological target: Hypoxia-inducible factor 1-alpha (Homo sapiens) (UniProt Q16665); test: Inhibition of HIF1alpha transcriptional activity in human Hep3B cells after 24 hrs in hypoxic condition by HRE-dual luciferase reporter gene assay; type: cell-based
Outline: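 Hep3B cells transiently co-transfected with pGL3-HRE-luciferase and pRL-CMV, after 24 h incubated under hypoxia with or without compound; luciferase activity measured after 24 h, ursolic acid as positive control; mean ± SD of three independent experiments.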

[20] = biological target: Hypoxia-inducible factor 1-alpha (Homo sapiens) (UniProt Q16665); test: Inhibition of HIF1alpha protein level in human HCT116 cells after 12 hrs in normoxic condition by Western blot analysis; type: cell-based; outline: as §1
Hep 3B2 [21] = test: Cytotoxicity against human Hep3B cells assessed as reduction in cell viability after 24 hrs in normoxic condition by MTT assay; type: cell-based; outline: as §4

What does the source list for C[C@H]1[C@H](C)CC[C@]2(C(=O)O)CC[C@]3(C)C(=CC[C@@H]4[C@@]5(C)CC(=C\c6ccc(Cl)cc6)/C(=N\NC(=N)N)C(C)(C)[C@@H]5CC[C@]43C)[C@H]12?
inhibition [1]: Dose-dependent effect; inhibition [2]: Dose-dependent effect; inhibition [3]: inactive; inhibition [4]: Active; inhibition [5]: inactive; inhibition [6]: inactive; inhibition [7]: Active; Activity (HeLa): inactive; Activity (Hep 3B2 [8]): inactive; Activity (Hep 3B2 [9]): inactive; Activity (A549): inactive; inhibition [10]: inactive; inhibition [11]: Active; Activity (Hep 3B2 [12]): inactive; inhibition [13]: Dose-dependent effect; inhibition [14]: inactive; Activity (Hep 3B2 [15]): Dose-dependent effect; Activity (Hep 3B2 [16]): Non-Toxic; Activity (HCT-116): inactive; inhibition [17]: Dose-dependent effect; Activity (Hep 3B2 [18]): Active; inhibition [19]: Dose-dependent effect; inhibition [20]: inactive; pIC50 (Hep 3B2 [21]): < 4.00
